Calls of active or inactive are those of the source. The rule behind the calls is not given here.
What was measured:
[1] = Inhibition of XIAP BIR2 (124 to 240 residues) C202A/C213G mutant (unknown origin) incubated for 60 mins by biotinylated SMAC peptide Alpha-screen assay; parameters: species or system Homo sapiens
[2] = target: E3 ubiquitin-protein ligase XIAP (Homo sapiens, UniProt P98170); assay: Inhibition of XIAP BIR3 (241 to 356 residues) (unknown origin) incubated for 60 mins by fluoresceinated modified SMAC peptide based fluorescence polarization assay
MDA-MB-231 [3] = assay: Antiproliferative activity against human MDA-MB-231 cells assessed as inhibition of cell proliferation after 72 hrs by MTS assay; assay type: functional, cell-based; settings: MDA-MB-231, 72 h
A549 = assay: Antiproliferative activity against human A549 cells assessed as inhibition of cell proliferation after 72 hrs by MTS assay; assay type: functional, cell-based; settings: A549, 72 h
[4] = Antiproliferative activity against human A875 cells assessed as inhibition of cell proliferation after 72 hrs by MTS assay; assay type: functional, cell-based; settings: A875, 72 h
BIR2 domain of XIAP = BIR2 domain of XIAP (Homo sapiens, UniProt P98170, C202A/C213G); assay: Inhibition of XIAP BIR2-3 (124 to 356 residues) C202A/C213G mutant (unknown origin) in human THP1 cells using fluoresceinated caspase-3 substrate by caspase-3 rescue assay; assay type: cell-based, THP-1
[5] = Mean residence time in Balb/C mouse at 0.2 mg/kg, iv administered as single dose by LC-MS/MS method; assay type: ADME, organism-based; parameters: dose 0.2 mg/kg, route intravenous; settings: in vivo
Method in brief: (§1)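 Mice received one intravenous dose, and parent compound levels in blood were monitored over time. Plasma pharmacokinetic parameters were derived from these concentration–time profiles.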

[6] = Volume of distribution at steady state in Balb/C mouse at 0.2 mg/kg, iv administered as single dose by LC-MS/MS method; assay type: ADME, organism-based; parameters: dose 0.2 mg/kg, route intravenous; settings: in vivo, read-out: Vdss; method in brief: as §1
[7] = Half life in Balb/C mouse at 0.2 mg/kg, iv administered as single dose by LC-MS/MS method; assay type: ADME, organism-based; parameters: dose 0.2 mg/kg, route intravenous; settings: in vivo; method in brief: as §1
Mus musculus [8] = assay: AUClast in Balb/C mouse at 0.2 mg/kg, iv administered as single dose by LC-MS/MS method; assay type: ADME, organism-based, Plasma; parameters: dose 0.2 mg/kg, route intravenous, time 0 - last; settings: in vivo; method in brief: as §1
A875 = assay: Antitumor activity against human A875 cells xenografted in athymic (nu+/nu+) Balb/C mouse assessed as tumor growth inhibition at 50 mg/kg, ip dosed every 3 days for total of 5 administrations and measured on day 12 after last dose; assay type: functional, organism-based; parameters: dose 50 mg/kg
Method in brief: (§2)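 Tumor fragments or cells were implanted subcutaneously in athymic nude mice. Once tumors were staged to 100−150 mm3, mice were dosed intraperitoneally every 3 days for 5 doses (q3d × 5).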

[9] = Antitumor activity against human A875 cells xenografted in athymic (nu+/nu+) Balb/C mouse assessed as tumor growth inhibition at 50 mg/kg, ip dosed every 3 days for total of 5 administrations; assay type: functional; settings: 72 h, route intraperitoneal, read-out: TGI; method in brief: as §2
MDA-MB-231 [10] = assay: Antitumor activity against human MDA-MB-231 cells xenografted in athymic (nu+/nu+) Balb/C mouse assessed as tumor growth inhibition at 5 mg/kg, ip dosed every 3 days for total of 5 administrations; assay type: functional, organism-based; parameters: dose 5 mg/kg; method in brief: as §2
[11] = Half life in Balb/C mouse at 1 mg/kg, iv administered as single dose by LC-MS/MS method; assay type: ADME, organism-based; parameters: dose 1 mg/kg, route intravenous; settings: in vivo; method in brief: as §1
MDA-MB-231 [12] = assay: Antitumor activity against human MDA-MB-231 cells xenografted in athymic (nu+/nu+) Balb/C mouse assessed as tumor growth inhibition at 20 mg/kg, ip dosed every 3 days for total of 5 administrations; assay type: functional, organism-based; parameters: dose 20 mg/kg; method in brief: as §2
Mus musculus [13] = assay: Toxicity in human MDA-MB-231 cells xenografted athymic (nu+/nu+) Balb/C mouse assessed as weight loss at 5 to 50 mg/kg, ip dosed every 3 days for total of 5 administrations; assay type: organism-based; parameters: dose 5-50 mg/kg, route intraperitoneal; settings: in vivo, 72 h
Method in brief: (§3)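 Nude mice carrying subcutaneous MDA-MB-231 tumors staged to 100−150 mm3 were dosed intraperitoneally q3d × 5. Morbidity and body weight loss were monitored throughout the dosing regimen.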

[14] = Mean residence time in Balb/C mouse at 1 mg/kg, iv administered as single dose by LC-MS/MS method; assay type: ADME, organism-based; parameters: dose 1 mg/kg, route intravenous; settings: in vivo; method in brief: as §1
Mus musculus [15] = assay: AUClast in Balb/C mouse at 1 mg/kg, iv administered as single dose by LC-MS/MS method; assay type: ADME, organism-based, Plasma; parameters: time 0 - last, dose 1 mg/kg, route intravenous; settings: in vivo; method in brief: as §1
MDA-MB-231 [16] = assay: Antitumor activity against human MDA-MB-231 cells xenografted in athymic (nu+/nu+) Balb/C mouse assessed as tumor growth inhibition at 50 mg/kg, ip dosed every 3 days for total of 5 administrations; assay type: functional; settings: MDA-MB-231, ip, 72 h, route intraperitoneal, read-out: TGI; method in brief: as §2
Mus musculus [17] = assay: Toxicity in human MDA-MB-231 cells xenografted athymic (nu+/nu+) Balb/C mouse assessed as mouse morbidity at 5 to 50 mg/kg, ip dosed every 3 days for total of 5 administrations; assay type: organism-based; parameters: dose 5-50 mg/kg, route intraperitoneal; settings: in vivo, 72 h; method in brief: as §3
[18] = Volume of distribution at steady state in Balb/C mouse at 1 mg/kg, iv administered as single dose by LC-MS/MS method; assay type: ADME, organism-based; parameters: dose 1 mg/kg, route intravenous; settings: in vivo, read-out: Vdss; method in brief: as §1

Chain of E3 ubiquitin-protein ligase XIAP (P98170 whole entry, looked up, the tested form may be a part): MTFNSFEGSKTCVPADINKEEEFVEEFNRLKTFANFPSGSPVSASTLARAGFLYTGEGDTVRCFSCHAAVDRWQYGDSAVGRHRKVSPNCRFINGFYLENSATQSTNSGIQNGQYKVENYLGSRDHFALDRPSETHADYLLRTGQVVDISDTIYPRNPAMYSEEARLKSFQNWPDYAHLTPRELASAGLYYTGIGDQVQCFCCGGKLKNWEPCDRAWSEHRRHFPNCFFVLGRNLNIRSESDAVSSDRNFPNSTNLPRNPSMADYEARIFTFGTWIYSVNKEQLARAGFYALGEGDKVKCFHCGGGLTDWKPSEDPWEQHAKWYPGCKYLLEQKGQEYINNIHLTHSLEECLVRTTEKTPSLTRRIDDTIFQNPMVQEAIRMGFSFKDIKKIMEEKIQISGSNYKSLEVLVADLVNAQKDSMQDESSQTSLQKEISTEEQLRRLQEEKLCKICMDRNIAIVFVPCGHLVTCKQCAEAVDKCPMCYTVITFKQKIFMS
Chain of BIR2 domain of XIAP (P98170 whole entry C202A/C213G, looked up, the tested form may be a part): as the sequence (P98170 whole entry, looked up, the tested form may be a part) above, with C202A, C213G counted along it

| SMILES | IC50 [1] [nM] | IC50 [2] [nM] | IC50 (MDA-MB-231 [3]) [nM] | IC50 (A549) [nM] | IC50 [4] [nM] | other results |
| --- | --- | --- | --- | --- | --- | --- |
| CN[C@@H](C)C(=O)N[C@H](C(=O)N1C[C@@H]2C[C@H]1C(=O)N[C@@H](Cc1ccccc1)C(=O)N[C@@H](C(=O)O)Cc1ccc(cc1)NC(=O)CCc1cn2nn1)C(C)C | > 18800 | 232 | – | – | – | – |
| CN[C@@H](C)C(=O)N[C@H](C(=O)N1C[C@@H]2C[C@H]1C(=O)N[C@@H](Cc1cccc3ccccc13)C(=O)N[C@H](C(=O)O)Cc1ccc(cc1)OCc1cn(nn1)[C@H]1C[C@@H](C(=O)N[C@@H](Cc3cccc4ccccc34)C(=O)N[C@H](C(=O)O)Cc3ccc(cc3)OCc3cn2nn3)N(C(=O)[C@@H](NC(=O)[C@H](C)NC)C(C)C)C1)C(C)C | 219 | 29 | 197 | > 25000 | 422 | EC50 (BIR2 domain of XIAP): 34 nM |
| CN[C@@H](C)C(=O)N[C@H]1CCCCNC(=O)CCc2cn(nn2)CCOc2ccc(cc2)C[C@@H](C(=O)O)NC(=O)[C@H](Cc2ccccc2)NC(=O)[C@@H]2CCCN2C1=O | > 18800 | 1490 | – | – | – | – |
| CN[C@@H](C)C(=O)N[C@H]1Cc2ccc(cc2)OCc2cn(nn2)CCCOc2ccc(cc2)C[C@@H](C(=O)O)NC(=O)[C@H](Cc2ccccc2)NC(=O)[C@@H]2CCCN2C1=O | 4870 | 366 | – | – | – | – |
| CN[C@@H](C)C(=O)N[C@H]1Cc2ccc(cc2)OCc2cn(nn2)CCOc2ccc(cc2)C[C@H](C(=O)O)NC(=O)[C@H](Cc2ccccc2)NC(=O)[C@@H]2CCCN2C1=O | 7990 | 2880 | – | – | – | – |
| CN[C@@H](C)C(=O)N[C@H](C(=O)N1C[C@@H]2C[C@H]1C(=O)N[C@@H](Cc1ccc3ccccc3c1)C(=O)N[C@H](C(=O)O)Cc1ccc(cc1)OCc1cn(nn1)[C@H]1C[C@@H](C(=O)N[C@@H](Cc3ccc4ccccc4c3)C(=O)N[C@H](C(=O)O)Cc3ccc(cc3)OCc3cn2nn3)N(C(=O)[C@@H](NC(=O)[C@H](C)NC)C2CCCCC2)C1)C1CCCCC1 | 740 | – | 14 | > 25000 | 84 | MRT [5]: 2.5 h; Vd [6]: 0.7 L/kg; half-life [7]: 1.9 h; AUClast (Mus musculus [8]): 457 ng·h/mL |
| CN[C@@H](C)C(=O)N[C@H](C(=O)N1C[C@@H]2C[C@H]1C(=O)N[C@@H](Cc1ccc3ccccc3c1)C(=O)N[C@H](C(=O)O)Cc1ccc(cc1)OCc1cn(nn1)[C@H]1C[C@@H](C(=O)N[C@@H](Cc3ccc4ccccc4c3)C(=O)N[C@H](C(=O)O)Cc3ccc(cc3)OCc3cn2nn3)N(C(=O)[C@@H](NC(=O)[C@H](C)NC)C(C)(C)C)C1)C(C)(C)C | 97 | – | 26 | > 25000 | 77 | TGI (A875): Active; inhibition in vivo at 50 mg/kg [9]: 148%; TGI (MDA-MB-231 [10]): inactive; half-life [11]: 0.85 h; TGI (MDA-MB-231 [12]): inactive; Activity (Mus musculus [13]): Non-toxic; MRT [14]: 0.79 h; AUClast (Mus musculus [15]): 1550 ng·h/mL; inhibition in vivo at 50 mg/kg (MDA-MB-231 [16]): 78%; Activity (Mus musculus [17]): Non-toxic; Vd [18]: 0.34 L/kg |
| CN[C@@H](C)C(=O)N[C@H]1Cc2cn(nn2)CCOc2ccc(cc2)C[C@@H](C(=O)O)NC(=O)[C@H](Cc2ccccc2)NC(=O)[C@@H]2CCCN2C1=O | > 18800 | 1320 | – | – | – | – |
| CN[C@@H](C)C(=O)N[C@H](C(=O)N1C[C@@H]2C[C@H]1C(=O)N[C@@H](Cc1ccc3ccccc3c1)C(=O)N[C@H](C(=O)O)Cc1ccc(cc1)OCc1cn2nn1)C(C)(C)C | 827 | 214 | – | – | – | – |

From ChEMBL document CHEMBL3414571, “The discovery of macrocyclic XIAP antagonists from a DNA-programmed chemistry library, and their optimization to give lead compounds with in vivo antitumor activity” (J Med Chem, 2015)
